Measurements taken from ChEMBL document CHEMBL4689842, “EUbOPEN Chemogenomics Library wave 1” (2021).

Test system: HEK-293T
Experiment: Multiplex assay against HEK293T;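 on Population Tubulin-Different-Phenotype (%): share of the cells with healthy nuclei that show this phenotype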
Format: toxicity, cell-based
Settings: human
Procedure, shortened: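 Phenotypes for tubulin, mitochondrial mass and membrane permeability are expressed as per cents of healthy-nucleus cells. Cells were stained live at seeding with Hoechst33342, BioTracker Green Microtubule Cytoskeleton Dye, MitoTracker Red and Annexin V Alexa Fluor 680, then imaged after compound addition on a CQ1 microscope at 37°C and 5% CO2. Machine-learning gating in CellPathfinder separated Hoechst high-intensity objects from normal cells, divided normal cells by nuclear state (healthy, pyknosed, fragmented) and divided pyknosed cells into mitotic or apoptotic.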

[1] = 12 h, 1 µM, compound concentration 1 uM, replicate 1
[2] = 12 h, 1 µM, compound concentration 1 uM, replicate 2
[3] = 12 h, 10 µM, compound concentration 10 uM, replicate 1
[4] = 12 h, 10 µM, compound concentration 10 uM, replicate 2
[5] = 24 h, 1 µM, compound concentration 1 uM, replicate 1
[6] = 24 h, 1 µM, compound concentration 1 uM, replicate 2
[7] = 24 h, 10 µM, compound concentration 10 uM, replicate 1
[8] = 24 h, 10 µM, compound concentration 10 uM, replicate 2

In the case of `Cc1ccc(NC(=O)Nc2cc(C(F)(F)F)ccc2F)cc1Nc1ccc2c(c1)NC(=O)/C2=C\c1ccc[nH]1`, the “Population Apoptotic (%)” value [1] is reported as 13%, the “Population Fragmented Nuclei (%)” value [1] is reported as 19% and the “Population Healthy Nuclei (%)” value [1] is reported as 28%. The “Population Hoechst High Intensity Objects (%)” value [1] was 16%, the “Population Membrane Permeable-Phenotype (%)” value [1] was 59% and the “Population Mitochondria Different-Phenotype (%)” value [1] was 0%. The “Population Mitotic Cells (%)” value [1] was 86%, the “Population Normal (%)” value [1] was 83% and the “Population Pyknosed Nuclei (%)” value [1] was 51%. The “Population Tubulin-Different-Phenotype (%)” value [1] was 28%, the “Total Cell Count” value [1] was 644 and the “Population Apoptotic (%)” value [2] was 2%. For the same compound, the “Population Fragmented Nuclei (%)” value [2] was 2%, the “Population Healthy Nuclei (%)” value [2] was 83% and the “Population Hoechst High Intensity Objects (%)” value [2] was 2%. For the same compound, the “Population Mitotic Cells (%)” value [2] was 97%, the “Population Normal (%)” value [2] was 97% and the “Population Pyknosed Nuclei (%)” value [2] was 13%. The “Population Tubulin-Different-Phenotype (%)” value [2] was 50%, the “Total Cell Count” value [2] was 1372 and the “Population Apoptotic (%)” value [3] was 14%. For the same compound, the “Population Fragmented Nuclei (%)” value [3] was 10%, the “Population Healthy Nuclei (%)” value [3] was 68% and the “Population Hoechst High Intensity Objects (%)” value [3] was 6%. For the same compound, the “Population Membrane Permeable-Phenotype (%)” value [3] was 1%, the “Population Mitochondria Different-Phenotype (%)” value [3] was 3% and the “Population Mitotic Cells (%)” value [3] was 85%. For the same compound, the “Population Normal (%)” value [3] was 93%, the “Population Pyknosed Nuclei (%)” value [3] was 21% and the “Population Tubulin-Different-Phenotype (%)” value [3] was 0%. The “Total Cell Count” value [3] was 577, the “Population Apoptotic (%)” value [4] was 4% and the “Population Fragmented Nuclei (%)” value [4] was 7%. The “Population Healthy Nuclei (%)” value [4] was 87%, the “Population Hoechst High Intensity Objects (%)” value [4] was 2% and the “Population Mitochondria Different-Phenotype (%)” value [4] was 5%. The “Population Mitotic Cells (%)” value [4] was 95%, the “Population Normal (%)” value [4] was 97% and the “Population Pyknosed Nuclei (%)” value [4] was 5%. The “Population Tubulin-Different-Phenotype (%)” value [4] was 2%, the “Total Cell Count” value [4] was 1471 and the “Population Apoptotic (%)” value [5] was 15%. For the same compound, the “Population Fragmented Nuclei (%)” value [5] was 20%, the “Population Healthy Nuclei (%)” value [5] was 34% and the “Population Hoechst High Intensity Objects (%)” value [5] was 14%. For the same compound, the “Population Membrane Permeable-Phenotype (%)” value [5] was 47%, the “Population Mitochondria Different-Phenotype (%)” value [5] was 0% and the “Population Mitotic Cells (%)” value [5] was 84%. The “Population Normal (%)” value [5] was 85%, the “Population Pyknosed Nuclei (%)” value [5] was 45% and the “Population Tubulin-Different-Phenotype (%)” value [5] was 33%. The “Total Cell Count” value [5] was 618, the “Population Apoptotic (%)” value [6] was 3% and the “Population Fragmented Nuclei (%)” value [6] was 4%. The “Population Healthy Nuclei (%)” value [6] was 82%, the “Population Hoechst High Intensity Objects (%)” value [6] was 4% and the “Population Membrane Permeable-Phenotype (%)” value [6] was 52%. For the same compound, the “Population Mitotic Cells (%)” value [6] was 96%, the “Population Normal (%)” value [6] was 95% and the “Population Pyknosed Nuclei (%)” value [6] was 13%. The “Population Tubulin-Different-Phenotype (%)” value [6] was 68%, the “Total Cell Count” value [6] was 1297 and the “Population Apoptotic (%)” value [7] was 14%. For the same compound, the “Population Fragmented Nuclei (%)” value [7] was 7%, the “Population Healthy Nuclei (%)” value [7] was 82% and the “Population Hoechst High Intensity Objects (%)” value [7] was 2%. The “Population Membrane Permeable-Phenotype (%)” value [7] was 2%, the “Population Mitochondria Different-Phenotype (%)” value [7] was 1% and the “Population Mitotic Cells (%)” value [7] was 85%. The “Population Normal (%)” value [7] was 97%, the “Population Pyknosed Nuclei (%)” value [7] was 10% and the “Population Tubulin-Different-Phenotype (%)” value [7] was 1%. For the same compound, the “Total Cell Count” value [7] was 682, the “Population Apoptotic (%)” value [8] was 0% and the “Population Fragmented Nuclei (%)” value [8] was 18%. For the same compound, the “Population Healthy Nuclei (%)” value [8] was 79%, the “Population Hoechst High Intensity Objects (%)” value [8] was 3% and the “Population Membrane Permeable-Phenotype (%)” value [8] was 3%. The “Population Mitochondria Different-Phenotype (%)” value [8] was 0%, the “Population Mitotic Cells (%)” value [8] was 100% and the “Population Normal (%)” value [8] was 96%. For the same compound, the “Population Pyknosed Nuclei (%)” value [8] was 2%, the “Population Tubulin-Different-Phenotype (%)” value [8] was 2% and the “Total Cell Count” value [8] was 2446.
With `CCOC(=O)CCNc1cc(N2CCc3ccccc3CC2)nc(-c2ccccn2)n1` the “Population Apoptotic (%)” value [1] was 15%, the “Population Fragmented Nuclei (%)” value [1] was 15% and the “Population Healthy Nuclei (%)” value [1] was 66%. The “Population Hoechst High Intensity Objects (%)” value [1] was 9%, the “Population Membrane Permeable-Phenotype (%)” value [1] was 4% and the “Population Mitochondria Different-Phenotype (%)” value [1] was 3%. For the same compound, the “Population Mitotic Cells (%)” value [1] was 84%, the “Population Normal (%)” value [1] was 90% and the “Population Pyknosed Nuclei (%)” value [1] was 17%. The “Population Tubulin-Different-Phenotype (%)” value [1] was 4%, the “Total Cell Count” value [1] was 720 and the “Population Apoptotic (%)” value [2] was 8%. For the same compound, the “Population Fragmented Nuclei (%)” value [2] was 8%, the “Population Healthy Nuclei (%)” value [2] was 86% and the “Population Hoechst High Intensity Objects (%)” value [2] was 1%. The “Population Membrane Permeable-Phenotype (%)” value [2] was 1%, the “Population Mitochondria Different-Phenotype (%)” value [2] was 8% and the “Population Mitotic Cells (%)” value [2] was 91%. The “Population Normal (%)” value [2] was 98%, the “Population Pyknosed Nuclei (%)” value [2] was 4% and the “Population Tubulin-Different-Phenotype (%)” value [2] was 5%. The “Total Cell Count” value [2] was 1753, the “Population Apoptotic (%)” value [3] was 22% and the “Population Fragmented Nuclei (%)” value [3] was 13%. The “Population Healthy Nuclei (%)” value [3] was 54%, the “Population Hoechst High Intensity Objects (%)” value [3] was 16% and the “Population Membrane Permeable-Phenotype (%)” value [3] was 4%. For the same compound, the “Population Mitochondria Different-Phenotype (%)” value [3] was 27%, the “Population Mitotic Cells (%)” value [3] was 77% and the “Population Normal (%)” value [3] was 83%. The “Population Pyknosed Nuclei (%)” value [3] was 32%, the “Population Tubulin-Different-Phenotype (%)” value [3] was 31% and the “Total Cell Count” value [3] was 622. For the same compound, the “Population Apoptotic (%)” value [4] was 26%, the “Population Fragmented Nuclei (%)” value [4] was 3% and the “Population Healthy Nuclei (%)” value [4] was 87%. For the same compound, the “Population Hoechst High Intensity Objects (%)” value [4] was 4%, the “Population Membrane Permeable-Phenotype (%)” value [4] was 2% and the “Population Mitochondria Different-Phenotype (%)” value [4] was 43%. For the same compound, the “Population Mitotic Cells (%)” value [4] was 73%, the “Population Normal (%)” value [4] was 95% and the “Population Pyknosed Nuclei (%)” value [4] was 8%. The “Population Tubulin-Different-Phenotype (%)” value [4] was 56%, the “Total Cell Count” value [4] was 1158 and the “Population Apoptotic (%)” value [5] was 20%. The “Population Fragmented Nuclei (%)” value [5] was 12%, the “Population Healthy Nuclei (%)” value [5] was 79% and the “Population Hoechst High Intensity Objects (%)” value [5] was 4%. The “Population Mitochondria Different-Phenotype (%)” value [5] was 2%, the “Population Mitotic Cells (%)” value [5] was 79% and the “Population Normal (%)” value [5] was 95%. The “Population Pyknosed Nuclei (%)” value [5] was 8%, the “Population Tubulin-Different-Phenotype (%)” value [5] was 7% and the “Total Cell Count” value [5] was 821. For the same compound, the “Population Apoptotic (%)” value [6] was 1%, the “Population Fragmented Nuclei (%)” value [6] was 23% and the “Population Healthy Nuclei (%)” value [6] was 73%. For the same compound, the “Population Hoechst High Intensity Objects (%)” value [6] was 2%, the “Population Membrane Permeable-Phenotype (%)” value [6] was 5% and the “Population Mitochondria Different-Phenotype (%)” value [6] was 1%. The “Population Mitotic Cells (%)” value [6] was 98%, the “Population Normal (%)” value [6] was 97% and the “Population Pyknosed Nuclei (%)” value [6] was 2%. For the same compound, the “Population Tubulin-Different-Phenotype (%)” value [6] was 6%, the “Total Cell Count” value [6] was 2917 and the “Population Apoptotic (%)” value [7] was 40%. For the same compound, the “Population Fragmented Nuclei (%)” value [7] was 14%, the “Population Healthy Nuclei (%)” value [7] was 46% and the “Population Hoechst High Intensity Objects (%)” value [7] was 18%. For the same compound, the “Population Membrane Permeable-Phenotype (%)” value [7] was 4%, the “Population Mitochondria Different-Phenotype (%)” value [7] was 54% and the “Population Mitotic Cells (%)” value [7] was 59%. The “Population Normal (%)” value [7] was 81%, the “Population Pyknosed Nuclei (%)” value [7] was 38% and the “Population Tubulin-Different-Phenotype (%)” value [7] was 47%. For the same compound, the “Total Cell Count” value [7] was 535, the “Population Apoptotic (%)” value [8] was 29% and the “Population Fragmented Nuclei (%)” value [8] was 4%. For the same compound, the “Population Healthy Nuclei (%)” value [8] was 83%, the “Population Hoechst High Intensity Objects (%)” value [8] was 8% and the “Population Membrane Permeable-Phenotype (%)” value [8] was 2%. For the same compound, the “Population Mitochondria Different-Phenotype (%)” value [8] was 50%, the “Population Mitotic Cells (%)” value [8] was 70% and the “Population Normal (%)” value [8] was 91%. For the same compound, the “Population Pyknosed Nuclei (%)” value [8] was 12%, the “Population Tubulin-Different-Phenotype (%)” value [8] was 65% and the “Total Cell Count” value [8] was 1034.
